Consider one compound from ChEMBL document CHEMBL2034936, “Discovery and extensive in vitro evaluations of NK-HDAC-1: a chiral histone deacetylase inhibitor as a promising lead” (J Med Chem, 2012).

The test system of data set [1] is SNB-75. Kind of data set: Growth inhibition of human SNB75 cells after 72 hrs by MTS assay. The class given is functional. The note with it: SNB-75, 72 h. Background: Formazan colour is commonly taken as a measure of viable cells.
Data set [2] relates to UACC-62. Nature of the data set: Growth inhibition of human UACC62 cells after 72 hrs by MTS assay. The class given is functional. The note with it: UACC-62, 72 h.
For data set [3], the system named is NCI-H460. Kind of data set: Growth inhibition of human NCI-H460 cells after 72 hrs by MTS assay. The class given is functional. The note with it: NCI-H460, 72 h.
Data set [4] in a line: Lipophilicity, log D of the compound in pH 7.4 PBS buffer. The class given is physicochemical.
The nature of data set [5]: Solubility in neutral water. The class given is physicochemical.
Data set [6] has as its system HT-29. Nature of the data set: Growth inhibition of human HT-29 cells after 72 hrs by MTS assay. The class given is functional. The note with it: HT-29, 72 h.
The nature of data set [7]: Half life in mouse plasma. The class given is ADME, cell-free.
Data set [8] in a line: Half life in mouse liver microsomes. The class given is ADME, Microsome. For orientation: Liver microsomes are a subcellular fraction often used to study metabolism.
For data set [9], the system named is CCRF-CEM. Nature of the data set: Growth inhibition of human CCRF-CEM cells after 72 hrs by MTS assay. The class given is functional.
The subject of data set [10] is COLO 205. Nature of the data set: Growth inhibition of human COLO205 cells after 72 hrs by MTS assay. The class given is functional. The note with it: COLO 205, 72 h.
Data set [11] relates to HCT-116. Kind of data set: Growth inhibition of human HCT116 cells after 72 hrs by MTS assay. The class given is functional. To be noted: HCT-116, 72 h.
A short description of data set [12]: Apparent permeability from basolateral to apical side in human Caco2 cells at 10 uM. The class given is ADME, cell-based. The note with it: Caco-2. In outline:
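Caco-2 monolayers, test compound at 10 μM. Apparent permeability measured in both directions, apical to basolateral and basolateral to apical. Efflux ratio = P_app B to A / P_app A to B. Run by a contract lab following published methods. Mean of three independent triplicate experiments.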
In general terms: Caco-2 cells form a polarised layer with tight junctions and transporters.

Data set [13] relates to OVCAR-5. Kind of data set: Growth inhibition of human OVCAR5 cells after 72 hrs by MTS assay. The class given is functional. The note with it: OVCAR-5, 72 h.
Data set [14] has as its system MOLT-4. Nature of the data set: Growth inhibition of human MOLT4 cells after 72 hrs by MTS assay. The class given is functional. To be noted: MOLT-4, 72 h.
The test system of data set [15] is NCI-H322M. Nature of the data set: Growth inhibition of human NCI-H322M cells after 72 hrs by MTS assay. The class given is functional.
For data set [16], the target named is Cytochrome P450 3A4 (Homo sapiens, UniProt P08684). Nature of the data set: Inhibition of human CYP3A4. The class given is ADME.
Sequence of Cytochrome P450 3A4 (P08684 whole entry): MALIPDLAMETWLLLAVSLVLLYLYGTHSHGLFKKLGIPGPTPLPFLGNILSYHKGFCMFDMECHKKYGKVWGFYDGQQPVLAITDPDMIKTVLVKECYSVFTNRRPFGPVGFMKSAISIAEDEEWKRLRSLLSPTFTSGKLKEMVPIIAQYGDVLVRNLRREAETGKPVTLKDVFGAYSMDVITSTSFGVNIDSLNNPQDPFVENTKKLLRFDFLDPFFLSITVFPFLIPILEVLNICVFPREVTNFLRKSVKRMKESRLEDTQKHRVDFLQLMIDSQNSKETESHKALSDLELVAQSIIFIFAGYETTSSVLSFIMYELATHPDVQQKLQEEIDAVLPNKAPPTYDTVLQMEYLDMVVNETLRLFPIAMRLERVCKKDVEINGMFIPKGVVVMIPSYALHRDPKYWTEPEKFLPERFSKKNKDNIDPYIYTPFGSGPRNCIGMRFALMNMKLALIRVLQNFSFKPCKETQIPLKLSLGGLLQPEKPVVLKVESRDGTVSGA

One may read the GI50 as the concentration that inhibits growth by half. A low value points to greater sensitivity of the cells. The term logD denotes lipophilicity at a set pH, counting ionised and neutral species. A word on the solubility: it is the concentration that dissolves in the medium under given conditions. Read a high solubility as much dissolved substance. Usually half-life stands for the time in which the quantity being followed falls by half. Read a high half-life as slow decline. The term Papp B→A denotes the apparent permeability from the basolateral to the apical side of a cell layer. For `O=C(CCCCCCC(=O)Nc1ccccc1)NO` [VORINOSTAT], the GI50 in data set [1] was found to be 790 nM; in data set [2], 400 nM; in data set [3] it was 790 nM; in [6], 790 nM; in [9] it was 800 nM; in data set [10], 790 nM. Further, the GI50 was determined as 400 nM in [11], 790 nM in data set [13], 400 nM in [14] and 790 nM in data set [15]. For the same compound, in [4], the logD was determined as 1. Besides, in [5], the solubility was > 170 µg/mL. Moreover, the half-life in data set [7] is 3.3 h; in data set [8], 1.37 h. The Papp B→A at 10 µM in data set [12] was 1.7 ×10⁻⁶ cm/s. The INH in data set [16] stood at 24.8 µM.
